Calls of active or inactive are those of the source. The rule behind the calls is not given here.
Assays:
Rattus norvegicus [1] = species on record: Rattus norvegicus; assay: animal or person; settings: Sprague-Dawley, Plasma, po, 6 h, read-out: Inhibition
Rattus norvegicus [2] = assay: Ex vivo inhibition of DPP4 in Sprague-Dawley rat plasma at 0.3 mg/kg, po after 9 hrs; type: functional
Method in brief: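 Male Sprague–Dawley rats, 6–7 weeks old, fasted at least 8 h, then given a single oral dose of 0.3 mg/kg in 0.5% methyl cellulose. Jugular vein blood was drawn before dosing and at 0.25–9 h after. Plasma was mixed with Gly-Pro-AMC (added as a 60 µM solution). The initial rate over the first 15 min was read at 37 °C (ex 355/em 460 nm). Inhibition is expressed as % of basal activity.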

Dipeptidyl peptidase 8 = Dipeptidyl peptidase 8 (Homo sapiens, UniProt Q6V1X1); assay: Inhibition of human DPP8
Dipeptidyl peptidase 8, sequence (Q6V1X1 whole entry): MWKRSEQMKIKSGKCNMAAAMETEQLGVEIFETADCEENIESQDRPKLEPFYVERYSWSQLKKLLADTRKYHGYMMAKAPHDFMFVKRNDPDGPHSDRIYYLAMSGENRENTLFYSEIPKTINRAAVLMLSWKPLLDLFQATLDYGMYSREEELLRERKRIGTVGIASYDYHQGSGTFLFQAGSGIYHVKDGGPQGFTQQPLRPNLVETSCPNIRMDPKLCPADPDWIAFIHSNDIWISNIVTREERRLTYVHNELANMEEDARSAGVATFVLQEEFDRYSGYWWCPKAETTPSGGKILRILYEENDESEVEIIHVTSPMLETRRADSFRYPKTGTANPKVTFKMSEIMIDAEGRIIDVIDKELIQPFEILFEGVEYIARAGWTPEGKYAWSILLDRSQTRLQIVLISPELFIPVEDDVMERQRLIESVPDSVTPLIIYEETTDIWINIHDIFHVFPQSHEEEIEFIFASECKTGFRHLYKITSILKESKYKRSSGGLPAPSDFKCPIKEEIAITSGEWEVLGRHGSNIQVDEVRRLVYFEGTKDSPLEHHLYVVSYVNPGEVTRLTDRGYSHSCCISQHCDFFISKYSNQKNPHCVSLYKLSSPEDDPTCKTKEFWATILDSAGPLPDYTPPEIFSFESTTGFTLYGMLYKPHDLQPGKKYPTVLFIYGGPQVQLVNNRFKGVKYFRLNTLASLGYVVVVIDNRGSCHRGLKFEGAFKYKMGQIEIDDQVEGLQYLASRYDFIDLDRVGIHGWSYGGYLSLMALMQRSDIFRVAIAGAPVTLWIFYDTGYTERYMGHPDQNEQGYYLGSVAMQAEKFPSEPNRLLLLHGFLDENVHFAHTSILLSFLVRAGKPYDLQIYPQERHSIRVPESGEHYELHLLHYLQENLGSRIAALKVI

Rattus norvegicus [3] = assay: Reduction of glucose level in Sprague-Dawley rat plasma at 1 mg/kg, po after 7 hrs by multiple glucose tolerance test; type: functional, organism-based; set-up: dose 1 mg/kg
Method in brief: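 Male SD rats (364–473 g), fasted at least 20 h, were dosed orally at −0.5 h with 1 mg/kg or with vehicle (0.5% methyl cellulose). Oral glucose, 1 g/kg, was given at 0 and 6 h. Tail vein plasma was taken at −0.08 to 8 h, stored at −80 °C, and assayed by glucose oxidase-peroxidase. Results are mean ± SEM (n = 7), compared with vehicle by Student's t test.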

Row | Structure (SMILES) | inhibition in vivo at 0.3 mg/kg (Rattus norvegicus [1]) [%] | other results
1 | CCN(CC#N)C(=O)[C@@H]1C[C@H](C(=O)N2Cc3ccccc3C2)[C@H](C)N1 | 64 | 
2 | CCN(CC#N)C(=O)[C@@H]1C[C@H](C(=O)N2CCOCC2)[C@H](C)N1 | 65 | 
3 | C[C@@H]1N[C@H](C(=O)N(CC#N)C2CC2)C[C@@H]1C(=O)N(C)C | 29 | 
4 | C=CCN(CC#N)C(=O)[C@@H]1C[C@H](C(=O)N(C)C)[C@H](C)N1 | 19 | 
5 | C[C@@H]1N[C@H](C(=O)N2CCC[C@H]2C#N)C[C@@H]1C(=O)N(C)C | 89 | inhibition in vivo at 0.3 mg/kg (Rattus norvegicus [2]): 83%
6 | CC[C@@H]1N[C@H](C(=O)N2CCC[C@H]2C#N)C[C@@H]1C(=O)N(C)C | 45 | 
7 | C[C@@H]1N[C@H](C(=O)N2CCC[C@H]2C#N)C[C@@H]1CC(=O)N(C)C | 40 | 
8 | CCN(CC#N)C(=O)[C@@H]1C[C@H](C(=O)N2CCCCC2)[C@H](C)N1 | 60 | 
9 | C#CCN(CC#N)C(=O)[C@@H]1C[C@H](C(=O)N(C)C)[C@H](C)N1 | 18 | 
10 | CCN(CC#N)C(=O)[C@@H]1C[C@H](C(=O)N(C)C)[C@H](C)N1 | 73 | inhibition in vivo at 0.3 mg/kg (Rattus norvegicus [2]): 62%; IC50 (Dipeptidyl peptidase 8): > 100 µM; Activity (Rattus norvegicus [3]): Active
11 | CCN(CC#N)C(=O)[C@@H]1C[C@H](C(=O)NCc2ccccc2)[C@H](C)N1 | 31 | 
12 | C[C@@H]1N[C@H](C(=O)N(C)CC#N)C[C@@H]1C(=O)N(C)C | 55 | IC50 (Dipeptidyl peptidase 8): > 100 µM
13 | CCN(CC#N)C(=O)[C@@H]1C[C@H](C(=O)N2CCCC2)[C@H](C)N1 | 53 | 

From ChEMBL document CHEMBL1143890, “Discovery of long-acting N-(cyanomethyl)-N-alkyl-L-prolinamide inhibitors of dipeptidyl peptidase IV” (Bioorg Med Chem, 2008)
